Measurements pooled from the literature.
Each line is one published result; the experiments were not run side by side.
PROC: Vitamin K-dependent protein C (PROC, Homo sapiens, UniProt P04070)
PFF0160c: Dihydroorotate dehydrogenase (quinone), mitochondrial (PFF0160c, Plasmodium falciparum, UniProt Q08210)
PFF0160c E182D: Dihydroorotate dehydrogenase (quinone), mitochondrial (PFF0160c, Plasmodium falciparum, UniProt Q08210, E182D)
OPRK1: Kappa-type opioid receptor (OPRK1, Homo sapiens, UniProt P41145)

SMILES | target | test | IC50 [µM]
CC(C)C[C@@H]1C(=O)N[C@H]([C@@H](C)O)C(=O)N[C@H](C)[C@@H](C)C(=O)O[C@@H](Cc2ccccc2)C(=O)N(C)[C@@H](C(C)C)C(=O)N2CCC[C@H]2C(=O)N(C)[C@H](Cc2ccccc2)C2=N[C@@H](CS2)C(=O)N[C@H](C)C2=N[C@@H](CS2)C(=O)N1C | PROC | enzyme activity, inhibitor | 66.6
Cc1nc(Nc2ccc(C)c(Cl)c2)c2c(C)noc2n1 | PFF0160c | enzyme activity, inhibitor, absorbance | 0.13
CN(C)S(=O)(=O)c1ccc(Sc2ccccc2)c(C(=O)N2CCCC(C(N)=O)C2)c1 (stereo not shown) | PFF0160c E182D | enzyme activity, inhibitor, absorbance | 2.56
Cc1nc(Nc2ccc(S(F)(F)(F)(F)F)cc2)c2c(C(F)(F)F)noc2n1 | PFF0160c | enzyme activity, inhibitor, absorbance | 0.043
CCc1nc2nc(C)cc(Nc3ccc4c(c3)OCCO4)n2n1 | PFF0160c | enzyme activity, inhibitor, absorbance | 0.492
CC(CCc1ccccc1)NC(C)C(O)c1ccc(O)cc1 (stereo not shown) | OPRK1 | ligand displacement, radioligand | 4.98
Cc1cc(C(C)NC(=O)c2[nH]cc(-c3n[nH]c4cc(C(F)(F)F)ccc34)c2C)no1 (stereo not shown) | PFF0160c | enzyme activity, inhibitor, absorbance | > 100
Cc1nc(Nc2ccc(S(F)(F)(F)(F)F)cc2)c2c(C)noc2n1 | PFF0160c | enzyme activity, inhibitor, absorbance | 0.036
COc1cc(Nc2ncc(F)c(Nc3ccc4c(n3)NC(=O)C(C)(C)O4)n2)cc(OC)c1OC | cGMP-specific 3',5'-cyclic phosphodiesterase (PDE5A, Homo sapiens, UniProt O76074) | enzyme activity, inhibitor | 0.316
CC[C@H]1NC(=O)[C@@H]2CSC(=N2)[C@@H](Cc2ccccc2)N(C)C(=O)[C@@H]2CCCN2C(=O)[C@H](C(C)C)N(C)C(=O)[C@H](Cc2ccccc2)OC(=O)[C@H](C)[C@@H](C)NC(=O)[C@@H]([C@@H](C)O)NC(=O)[C@@H](CC(C)C)N(C)C(=O)[C@@H]2CSC1=N2 | PROC | enzyme activity, inhibitor | 79
CC(=O)c1c(Nc2c(C)cc(C)cc2C)oc(C)cc1=O | PFF0160c E182D | enzyme activity, inhibitor, absorbance | 0.659
O=C(CCCC(=O)N1CCN(C(=O)c2cc(Cc3n[nH]c(=O)c4ccccc34)ccc2F)CC1)NCCNC(=O)C1CC2C=CC1C2 (stereo not shown) | Poly [ADP-ribose] polymerase 1 (PARP1, Homo sapiens, UniProt P09874) | enzyme activity, inhibitor | 0.0101
Cc1nc(NC2CCc3cc(Cl)ccc3C2)c2c(C)noc2n1 (stereo not shown) | PFF0160c | enzyme activity, inhibitor, absorbance | 0.12
O=S(=O)(O)c1nc2ccccc2[nH]1 | racE (Bacillus subtilis, UniProt P94556, N75A) | enzyme activity, inhibitor, absorbance | 890
Cc1c(Cc2ccc(C(F)(F)F)cc2F)c[nH]c1C(=O)NC(C)c1nc[nH]n1 (stereo not shown) | PFF0160c | enzyme activity, inhibitor, absorbance | 0.35
CCc1ccccc1N=C1c2c(cccc2[N+](=O)[O-])C(=O)C1C(C)=O (stereo not shown) | PFF0160c E182D | enzyme activity, inhibitor, absorbance | 0.384
Cc1c(C2(c3ccc(C(F)F)nc3)CC2)c[nH]c1C(=O)NC(C)c1nc[nH]n1 (stereo not shown) | PFF0160c | enzyme activity, inhibitor, absorbance | > 30
Cc1nc(NC2CCc3ccc(Br)cc3C2)c2c(C)noc2n1 (stereo not shown) | PFF0160c | enzyme activity, inhibitor, absorbance | 0.022
Cc1nc(C(C)NC(=O)c2[nH]cc(Cc3ccc(C(F)(F)F)nc3)c2C)c[nH]1 (stereo not shown) | PFF0160c | enzyme activity, inhibitor, absorbance | 1.3
Cn1cc(-c2ccc(-n3ccc(OCc4ccc(Cl)cn4)cc3=O)cn2)cn1 | PFF0160c E182D | enzyme activity, inhibitor, absorbance | 7.02
Cc1cc(C(C)NC(=O)c2[nH]cc(Cc3ccc(C(F)(F)F)nc3)c2C)n[nH]1 (stereo not shown) | PFF0160c | enzyme activity, inhibitor, absorbance | 0.1
CCNC(=O)c1ccc(-n2nc(C)cc2-c2ccccc2)cc1 | PFF0160c | enzyme activity, inhibitor, absorbance | 0.74
Cc1c(C2(c3ccc(C(F)(F)F)cc3F)CC2)c[nH]c1C(=O)NC(C)c1nc[nH]n1 (stereo not shown) | PFF0160c | enzyme activity, inhibitor, absorbance | > 100
Cc1nc(Nc2ccc(C(F)(F)F)nc2)c2c(C)noc2n1 | PFF0160c | enzyme activity, inhibitor, absorbance | 0.15
COc1ccc(C(=O)NCC(C)(C)c2nc(-c3ccc(Cl)c(O)c3)c(-c3ccncc3)[nH]2)cc1OCCN(C(C)C)C(C)C | PFF0160c | enzyme activity, inhibitor, absorbance | > 10
O=C(Nc1ccccc1)OCC(CN1CCCCC1)OC(=O)Nc1ccccc1 (stereo not shown) | OPRK1 | ligand displacement, radioligand | 1.42
CC(c1ccc(Cl)c(Cl)c1)c1nn2c(-c3ccccc3F)nnc2s1 (stereo not shown) | PFF0160c | enzyme activity, inhibitor, absorbance | 0.541
Cc1c(Cc2ccc(C(F)(F)F)nc2)c[nH]c1C(=O)NC(C)c1nc[nH]n1 (stereo not shown) | PFF0160c | enzyme activity, inhibitor, absorbance | > 100
